Assay results reported in ChEMBL document CHEMBL1143111, “Synthesis and antimicrobial activity of novel C-linked imidazole glycoconjugates” (Bioorg Med Chem Lett, 2008).
Values after ≈ are worked out from the molar mass of the structure shown. Active and inactive are the calls of the source. No cut-off for these calls is given here.

Tests used:
Escherichia coli = test: Antibacterial activity against Escherichia coli by broth dilution method; type: functional
Method in brief: (§1)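 Compounds and reference drugs were dissolved as stocks in 50% DMSO–water, then serially diluted twofold with culture medium, with bacterial inoculum added […], and the MIC was determined. Only compounds that gave a growth-inhibition zone in a prior agar cup diffusion screen went on to this broth dilution test.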

[1] = system: Staphylococcus epidermidis; test: Antibacterial activity against Staphylococcus epidermidis by broth dilution method; type: functional; method in brief: as §1
Candida albicans = test: Antifungal activity against Candida albicans by agar cup diffusion method; type: functional, organism-based
Klebsiella pneumoniae = test: Antibacterial activity against Klebsiella pneumoniae by broth dilution method; type: functional; method in brief: as §1
Rhizopus arrhizus = test: Antifungal activity against Rhizopus oryzae by agar cup diffusion method; type: functional, organism-based
Aspergillus niger = test: Antifungal activity against Aspergillus niger by agar cup diffusion method; type: functional, organism-based
Bacillus subtilis = test: Antibacterial activity against Bacillus subtilis by broth dilution method; type: functional; method in brief: as §1
Pseudomonas aeruginosa = test: Antibacterial activity against Pseudomonas aeruginosa by broth dilution method; type: functional; method in brief: as §1
Staphylococcus aureus = test: Antibacterial activity against Staphylococcus aureus by broth dilution method; type: functional; method in brief: as §1
Saccharomyces cerevisiae = test: Antifungal activity against Saccharomyces cerevisiae by agar cup diffusion method; type: functional, organism-based
[2] = Inhibition of bovine N-acetyl-beta-D-glucosaminidase; parameters: species or system Bos taurus

Row | MIC (Escherichia coli) | MIC [1] | MIC (Klebsiella pneumoniae) | MIC (Bacillus subtilis) | MIC (Pseudomonas aeruginosa) | MIC (Staphylococcus aureus) | Ki [2] | SMILES | Activity (Candida albicans) | Activity (Rhizopus arrhizus) | Activity (Aspergillus niger) | Activity (Saccharomyces cerevisiae)
1 | 75 µg/mL (≈ 139 µM) | 75 µg/mL (≈ 139 µM) | 150 µg/mL (≈ 277 µM) | 150 µg/mL (≈ 277 µM) | 37.5 µg/mL (≈ 69.4 µM) | 150 µg/mL (≈ 277 µM) |  | Cc1cccc(-n2c(C3OC(C)(C)O[C@H]3[C@@H](O)[C@H]3COC(C)(C)O3)nc(-c3ccccc3)c2-c2ccccc2)c1 (some centres not stated) | inactive | inactive | inactive | inactive
2 | 75 µg/mL (≈ 183 µM) | 75 µg/mL (≈ 183 µM) | 75 µg/mL (≈ 183 µM) | 150 µg/mL (≈ 365 µM) | 150 µg/mL (≈ 365 µM) | 150 µg/mL (≈ 365 µM) |  | Cc1ccc(-n2c([C@H]3COC(C)(C)O3)nc(-c3ccccc3)c2-c2ccccc2)cc1 | inactive | inactive | inactive | inactive
3 | 75 µg/mL (≈ 138 µM) | 150 µg/mL (≈ 275 µM) | 75 µg/mL (≈ 138 µM) | 150 µg/mL (≈ 275 µM) | 75 µg/mL (≈ 138 µM) | 150 µg/mL (≈ 275 µM) |  | CC1(C)OC(c2nc(-c3ccccc3)c(-c3ccccc3)n2-c2ccc(F)cc2)[C@H]([C@@H](O)[C@H]2COC(C)(C)O2)O1 (some centres not stated) | inactive | inactive | inactive | inactive
4 | 75 µg/mL (≈ 139 µM) | 150 µg/mL (≈ 277 µM) | 75 µg/mL (≈ 139 µM) | 75 µg/mL (≈ 139 µM) | 75 µg/mL (≈ 139 µM) | 75 µg/mL (≈ 139 µM) |  | Cc1ccc(-n2c(C3OC(C)(C)O[C@H]3[C@@H](O)[C@H]3COC(C)(C)O3)nc(-c3ccccc3)c2-c2ccccc2)cc1 (some centres not stated) | inactive | inactive | inactive | inactive
5 | 75 µg/mL (≈ 139 µM) | 75 µg/mL (≈ 139 µM) | 75 µg/mL (≈ 139 µM) | 37.5 µg/mL (≈ 69.6 µM) | 75 µg/mL (≈ 139 µM) | 37.5 µg/mL (≈ 69.6 µM) |  | Cc1ccc(-n2c([C@H]3O[C@@H]4OC(C)(C)O[C@@H]4[C@H]4OC(C)(C)O[C@H]43)nc(-c3ccccc3)c2-c2ccccc2)cc1 | inactive | inactive | inactive | inactive
6 | 37.5 µg/mL (≈ 90.5 µM) | 75 µg/mL (≈ 181 µM) | 75 µg/mL (≈ 181 µM) | 75 µg/mL (≈ 181 µM) | 37.5 µg/mL (≈ 90.5 µM) | 75 µg/mL (≈ 181 µM) |  | CC1(C)OC[C@H](c2nc(-c3ccccc3)c(-c3ccccc3)n2-c2ccc(F)cc2)O1 | inactive | inactive | inactive | inactive

More lines, now with the values behind:

Row | SMILES | MIC (Escherichia coli) | MIC [1] | MIC (Klebsiella pneumoniae) | MIC (Bacillus subtilis) | MIC (Pseudomonas aeruginosa) | MIC (Staphylococcus aureus) | Ki [2] | Activity (Candida albicans) | Activity (Rhizopus arrhizus) | Activity (Aspergillus niger) | Activity (Saccharomyces cerevisiae)
7 | OC[C@@H](O)[C@@H](O)[C@@H](O)[C@H](O)c1nc(-c2ccccc2)c(-c2ccccc2)n1Cc1ccccc1 | 75 µg/mL (≈ 163 µM) | 75 µg/mL (≈ 163 µM) | 75 µg/mL (≈ 163 µM) | 75 µg/mL (≈ 163 µM) | 75 µg/mL (≈ 163 µM) | 75 µg/mL (≈ 163 µM) |  | inactive | inactive | inactive | inactive
8 | CC1(C)O[C@H]2O[C@H](c3nc(-c4ccccc4)c(-c4ccccc4)n3Cc3ccccc3)[C@H](O)[C@H]2O1 | 150 µg/mL (≈ 320 µM) | 150 µg/mL (≈ 320 µM) | 75 µg/mL (≈ 160 µM) | 150 µg/mL (≈ 320 µM) | 37.5 µg/mL (≈ 80 µM) | 150 µg/mL (≈ 320 µM) |  | inactive | inactive | inactive | inactive
9 | CN[C@@H]1[C@H](O[C@H]2[C@H](O[C@H]3[C@H](O)[C@@H](O)[C@H](N=C(N)N)[C@@H](O)[C@@H]3N=C(N)N)O[C@@H](C)[C@]2(O)C=O)O[C@@H](CO)[C@H](O)[C@H]1O (stereo in doubt) [STREPTOMYCIN] | 2.35 µg/mL (≈ 4.04 µM) | 1.56 µg/mL (≈ 2.69 µM) | 3.12 µg/mL (≈ 5.37 µM) | 6.25 µg/mL (≈ 10.7 µM) | 3.12 µg/mL (≈ 5.37 µM) | 1.56 µg/mL (≈ 2.69 µM) |  |  |  |  | 
10 | CC(=O)N[C@H]1c2nc(CC(=O)O)cn2[C@H](CO)[C@H](O)[C@@H]1O [NAGSTATIN] |  |  |  |  |  |  | 4 nM |  |  |  | 
11 | CC1(C)OC(c2nc(-c3ccccc3)c(-c3ccccc3)n2Cc2ccccc2)[C@H]([C@@H](O)[C@H]2COC(C)(C)O2)O1 (some centres not stated) | 75 µg/mL (≈ 139 µM) | 150 µg/mL (≈ 277 µM) | 75 µg/mL (≈ 139 µM) | 75 µg/mL (≈ 139 µM) | 37.5 µg/mL (≈ 69.4 µM) | 75 µg/mL (≈ 139 µM) |  | inactive | inactive | inactive | inactive
